Experimental data gathered from unrelated publications.
Each line is one published result; the experiments were not run side by side.
Target: Serine/threonine-protein kinase BRSK1 (BRSK1, Homo sapiens, UniProt Q8TDC3)
Sequence (Q8TDC3 1-778, as in one of the studies): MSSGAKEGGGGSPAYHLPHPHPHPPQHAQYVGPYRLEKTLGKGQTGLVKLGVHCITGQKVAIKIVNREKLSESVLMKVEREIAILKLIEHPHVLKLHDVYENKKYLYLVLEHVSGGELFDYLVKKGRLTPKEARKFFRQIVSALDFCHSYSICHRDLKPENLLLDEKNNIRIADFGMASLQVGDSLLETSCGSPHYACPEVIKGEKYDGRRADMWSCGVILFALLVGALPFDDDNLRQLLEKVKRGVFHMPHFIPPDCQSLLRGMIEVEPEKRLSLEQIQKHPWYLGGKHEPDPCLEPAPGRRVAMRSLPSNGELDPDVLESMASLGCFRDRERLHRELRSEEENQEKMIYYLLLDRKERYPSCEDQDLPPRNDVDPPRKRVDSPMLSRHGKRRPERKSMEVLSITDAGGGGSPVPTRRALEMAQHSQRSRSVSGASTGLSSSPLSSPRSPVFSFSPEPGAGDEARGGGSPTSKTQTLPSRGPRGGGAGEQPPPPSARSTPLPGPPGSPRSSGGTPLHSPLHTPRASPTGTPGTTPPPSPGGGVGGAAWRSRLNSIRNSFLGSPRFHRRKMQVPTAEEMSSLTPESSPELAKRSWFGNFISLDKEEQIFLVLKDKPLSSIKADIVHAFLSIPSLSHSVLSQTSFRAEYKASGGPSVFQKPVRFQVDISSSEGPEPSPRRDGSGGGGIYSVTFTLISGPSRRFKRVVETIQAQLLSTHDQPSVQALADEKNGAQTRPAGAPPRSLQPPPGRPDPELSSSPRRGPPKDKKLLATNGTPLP

effect on	action	technique	tested at	measurement	value	SMILES
binding			1 µM	remaining binding	103%	COc1ccc2oc(-c3ccc4nc(N)oc4c3)c/c(=N\c3ccccc3NC(=O)CCN)c2c1
binding			1 µM	remaining binding	10%	COc1ccc2[nH]c3c4[nH]c5ccc(OC)cc5c4c4c(c3c2c1)C(=O)NC4=O
enzyme activity	inhibitor		1 µM	inhibition	0%	C=CC(=O)N1CCC([C@@H]2CCNc3c(C(N)=O)c(-c4ccc(Oc5ccccc5)cc4)nn32)CC1
binding		competition with immobilised ligand	0.5 µM	remaining binding	100%	CCCCC(=O)Nc1ccc(-c2ccc3ncn(CCC)c(=O)c3c2)cn1
enzyme activity	inhibitor		0.2 µM	inhibition	10.3%	C#Cc1cc(-c2cc(Nc3nc(N[C@@H](C)c4ccc(F)cn4)ncc3Cl)n[nH]2)ccc1C=O
enzyme activity	inhibitor		1 µM	inhibition	48%	CO[C@@H]1[C@H](N(C)C(=O)c2ccccc2)C[C@H]2O[C@]1(C)n1c3ccccc3c3c4c(c5c6ccccc6n2c5c31)C(=O)NC4
binding			1 µM	remaining binding	93%	Cc1ccc(NC(=O)c2ccnc(C(F)(F)F)c2)cc1-c1cc(OCCO)nc(N2CCOCC2)c1
binding			0.1 µM	remaining binding	99%	C1=C/COCc2cc(ccc2OCCN2CCCC2)Nc2nccc(n2)-c2cccc(c2)COC/1
